Measured values: ChEMBL document CHEMBL1130279 (J Med Chem, 1997)
pIC50, pKi: −log10 of the molar value.

Experiments:
[1] = target: T1, Sodium-dependent dopamine transporter (Rattus norvegicus, UniProt P23977); assay: Displacement of [3H]WIN-35428 from dopamine transporter in rat caudate putamen tissue; assay type: tissue-based
In short: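 Compounds were tested as oxalate salts unless noted; some were hydrochloride or fumarate. Values are mean ± SEM of three experiments, each run in triplicate.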

Rattus norvegicus = species on record: Rattus norvegicus; assay: Compound was evaluated for its ability to inhibit uptake of [3H]-dopamine into rat caudate putamen tissue; assay type: functional
[2] = target: T1, Sodium-dependent dopamine transporter; assay: Compound was evaluated for its ability to displace [3H]WIN-35428 from dopamine transporter in rat caudate putamen tissue; assay type: tissue-based
[3] = Rattus norvegicus, Caudate-putamen

T1 sequence (P23977 whole entry): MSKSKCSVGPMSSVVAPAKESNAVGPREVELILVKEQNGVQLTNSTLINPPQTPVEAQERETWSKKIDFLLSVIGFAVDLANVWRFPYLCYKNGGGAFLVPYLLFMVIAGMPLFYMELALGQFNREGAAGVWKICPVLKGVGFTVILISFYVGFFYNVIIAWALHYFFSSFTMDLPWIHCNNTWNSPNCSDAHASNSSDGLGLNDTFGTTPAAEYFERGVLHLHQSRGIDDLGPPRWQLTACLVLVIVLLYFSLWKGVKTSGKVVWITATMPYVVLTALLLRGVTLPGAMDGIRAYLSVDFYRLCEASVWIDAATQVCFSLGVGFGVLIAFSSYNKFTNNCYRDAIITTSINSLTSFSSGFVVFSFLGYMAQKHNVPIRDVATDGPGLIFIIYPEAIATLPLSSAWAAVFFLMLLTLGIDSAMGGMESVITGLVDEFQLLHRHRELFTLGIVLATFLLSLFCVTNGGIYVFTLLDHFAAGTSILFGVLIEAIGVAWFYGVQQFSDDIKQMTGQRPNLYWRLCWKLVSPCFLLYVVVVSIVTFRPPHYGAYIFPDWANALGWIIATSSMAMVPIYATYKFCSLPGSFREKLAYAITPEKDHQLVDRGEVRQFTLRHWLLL

Q: What does the source list for `COC(=O)CC1C(Cc2ccccc2)CC2CCC1N2C` (single isomer, unassigned; (+))?
A: pKi [1]: 7.22; pIC50 (Rattus norvegicus): 6.68

Q: Which results are given for `COC(=O)C[C@H]1C2C[C@@H](C)C(C[C@@H]1Cc1ccccc1)N2C` (stereo in doubt; 21b)?
A: pKi [1]: 7.24; pIC50 (Rattus norvegicus): 6.97

Q: With `CCCC1CC2C(CC(=O)OC)C(Cc3ccccc3)CC1N2C` (stereo in doubt; 21d) as the molecule, how does the pKi [1] read?
A: 5.23

Q: `CCCC1CC2C(CC(=O)OC)C(Cc3ccccc3)CC1N2C` (stereo in doubt; 22d) was tested. Which pKi [1] did it give?
A: 4.24

Q: With `COC(=O)C[C@H]1C2C[C@@H](C)C(C[C@@H]1Cc1ccccc1)N2C` (stereo in doubt; 22b) as the molecule, how does the pKi [1] read?
A: 6.53

Q: And the pIC50 (Rattus norvegicus)?
A: 6.27

Q: `CCCC[C@@H]1CC2[C@@H](CC(=O)OC)[C@@H](Cc3ccccc3)CC1N2C` (stereo in doubt; 19e) was tested. Which pKi [1] did it give?
A: 5.07

Q: With `COC(=O)C[C@@H]1C2C[C@H](C)C(C[C@@H]1Cc1ccccc1)N2C` (stereo partly specified) as the molecule, how does the pKi [1] read?
A: 6.68

Q: `COC(=O)C[C@H]1C2C[C@@H](Cc3ccccc3)C(C[C@@H]1Cc1ccccc1)N2C` (stereo partly specified) was tested. Which pKi [1] did it give?
A: 5.12

Q: How did the pKi [1] turn out when `CCC[C@H]1CC2[C@@H](CC(=O)OC)[C@@H](Cc3ccccc3)CC1N2C` (stereo in doubt; 20d) was run?
A: 5.14

Q: How did the pKi [1] turn out when `CC[C@@H]1CC2[C@@H](CC(=O)OC)[C@@H](Cc3ccccc3)CC1N2C` (stereo in doubt; 19c) was run?
A: 6.51

Q: How did the pKi [1] turn out when `COC(=O)CC1=C(Cc2ccccc2)CC2C(Cc3ccccc3)CC1N2C` (stereo unspecified) was run?
A: 5.32

Q: How did the pKi [1] turn out when `COC(=O)CC1C(Cc2ccccc2)CC2CCC1N2C` (stereo unspecified) was run?
A: 7.48

Q: And the pIC50 (Rattus norvegicus)?
A: 6.79

Q: `CCC1CC2C(CC(=O)OC)C(Cc3ccccc3)CC1N2C` (stereo in doubt; 21c) was tested. Which pKi [1] did it give?
A: 5.51

Q: How did the pKi [1] turn out when `CC[C@@H]1CC2[C@@H](CC(=O)OC)[C@@H](Cc3ccccc3)CC1N2C` (stereo in doubt; 20c) was run?
A: 5.94

Q: How did the pKi [1] turn out when `COC(=O)CC1C(Cc2ccccc2)CC2C(Cc3ccccc3)CC1N2C` (stereo unspecified) was run?
A: 5.51

Q: How did the pIC50 (Rattus norvegicus) turn out when `COC(=O)CC1C(Cc2ccccc2)CC2CCC1N2C` (stereo in doubt; 20a) was run?
A: 6.34

Q: Which results are given for `COC(=O)[C@@H]1C2CC[C@H](C[C@@H]1c1ccccc1)N2C`?
A: pIC50 (Rattus norvegicus; [3]): 6.43; pIC50 [2]: 6.50

Q: `COC(=O)C[C@@H]1C2CCC(C[C@@H]1Cc1ccccc1)N2C` (stereo partly specified) was tested. Which pIC50 (Rattus norvegicus; [3]) did it give?
A: 7.03

Q: With `CCC1CC2C(CC(=O)OC)C(Cc3ccccc3)CC1N2C` (stereo in doubt; 22c) as the molecule, how does the pKi [1] read?
A: 5.21

Q: How did the pKi [1] turn out when `COC(=O)C[C@@H]1C2C[C@@H](Cc3ccccc3)C(C[C@@H]1Cc1ccccc1)N2C` (stereo partly specified) was run?
A: 5.51

Q: How did the pKi [1] turn out when `CCCC[C@@H]1CC2[C@@H](CC(=O)OC)[C@@H](Cc3ccccc3)CC1N2C` (stereo in doubt; 20e) was run?
A: 4.71
